pIC50: −log10 of the molar value. Like-named read-outs stand apart in the source and are kept apart here.
How the values were obtained:
[1] = system: CYP3A4; settings: cited from earlier work
[2] = system: hERG potassium channel; settings: cited from earlier work
[3] = system: beagle dogs; assay: clinical observations, body weight and body temperature in dogs; format: in vivo, dog
How it was run: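 Four male beagles, 17–18 months old, 9.9–12.8 kg. Oral gelatin capsules at 0 (Avicel:Explotab 10:1), 1, 10 or 30 mg/kg (maleate salt) on days 1, 4, 8 and 11, in a Latin square with ascending doses and 2-day washouts. Checked twice daily for mortality, abnormalities and distress, with daily cage-side observations. Body weight recorded pre-dose and the day before each dosing. Body temperature recorded by implanted telemetry.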

[4] = system: CYP enzyme; settings: cited from earlier work
[5] = system: beagle dogs; assay: telemetry hemodynamic measurements in dogs; format: in vivo, dog; settings: for adjusted mean diastolic pressure, lower vs control: 1 hour post-dose; for adjusted mean pulse pressure, lower than controls / adjusted mean systolic pressure, lower than controls: 3 hours post-dose; for adjusted mean systolic pressure, lower than controls: not significant
How it was run: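 Telemetered male beagles (abdominal transmitter implanted at least 2 weeks before) given oral capsules at 0, 1, 10 or 30 mg/kg in a Latin square on days 1, 4, 8 and 11. Systolic, diastolic and mean arterial pressure, pulse pressure and heart rate recorded continuously from at least 90 min pre-dose to about 18 h post-dose. Analysed by repeated-measures ANCOVA with Dunnett or Dunnett–Hsu comparisons against control.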

[6] = system: Sprague Dawley rats; assay: functional observational battery; format: in vivo, rat; settings: female rats, oral ≤ 1000 mg/kg/day, 0.5 hours post-dose on day 2
How it was run: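 Eight female Sprague Dawley rats per group received oral gavage on days 1 and 2 at 0, 100, 300 or 1000 mg/kg/day (vehicle: 5% DMSO, 40% PEG 400, 55% saline; 10 mL/kg). Functional observational battery run once pre-dose and about 0.5 h post-dose on day 2, at the same time of day ±2 h. It covered sensory reactivity (approach response, righting reflex), grip strength, foot splay and body temperature.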

[7] = system: Sprague Dawley rats; assay: locomotor activity assessments; format: in vivo, rat; settings: female rats; for basic movements: day 2, 4–6 minutes post-commencement of assessment, control 375, p ≤ 0.05
How it was run: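 Female rats, 8 per group, dosed orally on days 1 and 2 at 0–1000 mg/kg/day. Tested pre-dose and on day 2: within 10 min after the functional battery, each rat was placed in a dark, sound-attenuated chamber. Photocell recording ran for 40 min, reported in 20 intervals of 2 min each. Read-outs: basic movement, horizontal and vertical ambulation, fine movement, rearing.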

[8] = system: humans; settings: any dose up to the maximum of 300 mg; cited from earlier work
[9] = dogs, 50 mg/kg; cited from earlier work
[10] = beagle dogs; cited from earlier work
[11] = system: rats; settings: doses up to 30 mg/kg; cited from earlier work
[12] = system: Sprague Dawley rats; assay: pulmonary assessments; format: in vivo, rat; settings: male rats, any dose level (100–1000 mg/kg/day)
How it was run: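 Eight male Sprague Dawley rats per group. Acclimated 4 days, then placed in head-out plethysmography chambers three times on separate days. On day 1, a single oral gavage dose of 0, 100, 300 or 1000 mg/kg (DMSO/PEG 400/saline vehicle), then immediate chamber placement. Recorded at baseline, through 6 h and about 24 h post-dose. Analysed by repeated-measures ANCOVA with Dunnett–Hsu comparisons against control.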

[13] = toxicokinetic analysis in rat plasma; format: in vivo; settings: all dose groups
How it was run: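 Toxicokinetic cohort of 60 Sprague Dawley rats (30 male), separate from the pharmacology groups. A single oral dose was given on day 1 at 0, 100, 300 or 1000 mg/kg (maleate salt). Blood was drawn from the jugular vein of non-fasted rats on a serial schedule. Cmax, Tmax and AUC were derived from plasma concentration–time data.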

[14] = rats, 100 mg/kg; cited from earlier work
[15] = system: P-glycoprotein (P-gp); settings: cited from earlier work
[16] = system: Sprague Dawley rats; assay: clinical observations and examinations in rats; format: in vivo, rat; settings: rats treated with trazpiroben
How it was run: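 Sprague Dawley rats, 11–12 weeks old, group-housed and acclimatised at least 1 week. Oral gavage at 0 (vehicle: 5% DMSO, 40% PEG 400, 55% saline), 100, 300 or 1000 mg/kg/day, 10 mL/kg, dose expressed as maleate salt. Checked twice daily for mortality, abnormalities and signs of pain or distress. Ophthalmic examination and body weight were recorded once pre-dose.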

[17] = system: beagle dogs; assay: telemetry ECG evaluation in dogs; format: in vivo, dog
How it was run: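 Male beagles with abdominal ECG/pressure/temperature transmitters implanted at least 2 weeks before. Oral capsule doses of 0, 1, 10 or 30 mg/kg in a Latin square with 2-day washouts. ECG recorded from at least 90 min pre-dose to about 18 h post-dose. QTc from a per-animal regression of 1-min QT versus RR means on the control day. Waveform review at 1, 2, 4, 8, 12 and 18 h. Repeated-measures ANCOVA with Dunnett tests.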

[18] = system: D2 receptor; settings: humans, cited from earlier work
[19] = system: D2 receptor; settings: rats, prolactin release as pharmacodynamic biomarker; cited from earlier work

## O=c1[nH]c2ccccc2n1CCCN1CCC(n2c(=O)[nH]c3cc(Cl)ccc32)CC1 [domperidone, reference compound]
[1]
  metabolizing enzyme: primarily metabolized via the cytochrome P450 (CYP) 3A4 enzyme
[2]; read-out: IC50, hERG potassium channel
  pIC50: 7.24

## O=C(O)c1cccc(CN2CN(C3CCCCC3)C3(CCN(CCCC(=O)c4ccccc4)CC3)C2=O)c1 [Trazpiroben]
[1]; Phase I drug–drug interaction study in healthy volunteers, ref NCT03161405
  CYP3A4 substrate classification: non-sensitive CYP3A4 substrate
[3]; doses ≤ 30 mg/kg
  effects on body weight or temperature: not associated with effects on body weight or temperature
[3]; to study termination on day 12
  survival: all dogs survived
[4]
  potential for CYP enzyme induction or inhibition: limited potential for CYP enzyme induction or inhibition
[5]; 1 mg/kg, 4 hours post-dose, p ≤ 0.05
  adjusted mean diastolic pressure, higher vs control: 6%
[5]; 10 mg/kg, p ≤ 0.05
  adjusted mean diastolic pressure, lower vs control: 5%
[5]; 10 mg/kg
  adjusted mean pulse pressure, lower than controls: 15%
  adjusted mean systolic pressure, lower than controls: 6%
[5]; 10 mg/kg, 4 hours post-dose, p ≤ 0.05
  adjusted mean diastolic pressure, higher vs control: 8%
[5]; 10 mg/kg, 5 hours post-dose, p ≤ 0.01
  adjusted mean diastolic pressure, higher vs control: 6%
[5]; 30 mg/kg, p ≤ 0.01
  adjusted mean diastolic pressure, lower vs control: 8%
[5]; 30 mg/kg
  adjusted mean pulse pressure, lower than controls: 23%
  adjusted mean systolic pressure, lower than controls: 9%
[5]; 30 mg/kg, 3 hours post-dose (greatest effect), first light cycle
  heart rate, higher than control: 28%
[5]; 30 mg/kg, 4 hours post-dose, p ≤ 0.05
  adjusted mean diastolic pressure, higher vs control: 5%
[5]; 30 mg/kg, 5 hours post-dose, p ≤ 0.01
  adjusted mean diastolic pressure, higher vs control: 6%
[5]; all changes, all doses
  changes in diastolic pressure, different from control: ≤ 8%
[6]
  effects on FOB assessment results: No effects were observed
[7]; 300 mg/kg/day
  basic movements: 199 basic movements in 2 minutes
[7]; 1000 mg/kg/day
  basic movements: 171 basic movements in 2 minutes
[7]; ≥ 300 mg/kg/day, 2–6 minutes post-dose
  counts of horizontal and vertical ambulation: significantly decreased
[8]
  CNS effects: no CNS effects noted
[9]
  brain penetration: minimal brain penetration
[10]
  median Tmax: approximately 1 hour post-dose
[11]
  effects in rotarod testing (motor coordination): no trazpiroben-related effects were observed
[12]
  effect on respiration rate or minute volume: No biologically relevant effect
[13]
  observed Cmax for each group of rats receiving trazpiroben: ≥ 1450 ng/mL
[14]
  brain penetration: minimal brain penetration
[15]
  substrate for the efflux transporter P-glycoprotein (P-gp): substrate
[16]
  clinical observations, ophthalmic and body weight parameters: No unexpected clinical observations or changes
  mortality: no trazpiroben-related mortality
[17]; dogs, 30 mg/kg, 3 hours after administration (maximal effect)
  adjusted PR interval mean, lower than control: 12%
[17]; dogs, 30 mg/kg, 3 hours after administration, control 102 msec
  adjusted PR interval mean: 90 ms
[17]; dogs, 1, 10, 30 mg/kg
  effects on QRS duration or QT interval corrected for heart rate (QTc): no trazpiroben-related effects
[17]; dogs, first light cycle, 30 mg/kg, not significant at any dose
  QT interval, lower than control: ≤ 6%
[17]; male beagle dogs, oral 1, 10, 30 mg/kg
  abnormal ECG waveforms or arrhythmias: No abnormal ECG waveforms or arrhythmias were recorded
[18]; first-in-human Phase I trial
  dose at which maximal D2 receptor engagement occurs: 10 mg
[18]; inferred using prolactin release
  average Cmax in plasma at maximal D2 receptor engagement: ~ 11 ng/mL
[19]
  dose at which maximal D2 receptor engagement occurs: 1 mg/kg
[2]
  difference in affinity, hERG versus intended D2/D3 receptor targets: 10,000 fold

— paper PMC8842350 (Journal of Experimental Pharmacology, 2022)
